In ChEMBL document CHEMBL4613315, “Design of First-in-Class Dual EZH2/HDAC Inhibitor: Biochemical Activity and Biological Evaluation in Cancer Cells” (ACS Med Chem Lett, 2020):

Columns and labels:
Histone deacetylase 1 = Histone deacetylase 1 (Homo sapiens, UniProt Q13547); experiment: Inhibition of human recombinant HDAC1 using AMC-K(Ac)GL as substrate by fluorescence based assay
[1] = molecular target: T1, Protein deacetylase HDAC6 (Homo sapiens, UniProt Q9UBN7); experiment: Inhibition of human recombinant HDAC6 using AMC-K(Ac)GL as substrate by fluorescence based assay
T1 sequence (Q9UBN7 whole entry): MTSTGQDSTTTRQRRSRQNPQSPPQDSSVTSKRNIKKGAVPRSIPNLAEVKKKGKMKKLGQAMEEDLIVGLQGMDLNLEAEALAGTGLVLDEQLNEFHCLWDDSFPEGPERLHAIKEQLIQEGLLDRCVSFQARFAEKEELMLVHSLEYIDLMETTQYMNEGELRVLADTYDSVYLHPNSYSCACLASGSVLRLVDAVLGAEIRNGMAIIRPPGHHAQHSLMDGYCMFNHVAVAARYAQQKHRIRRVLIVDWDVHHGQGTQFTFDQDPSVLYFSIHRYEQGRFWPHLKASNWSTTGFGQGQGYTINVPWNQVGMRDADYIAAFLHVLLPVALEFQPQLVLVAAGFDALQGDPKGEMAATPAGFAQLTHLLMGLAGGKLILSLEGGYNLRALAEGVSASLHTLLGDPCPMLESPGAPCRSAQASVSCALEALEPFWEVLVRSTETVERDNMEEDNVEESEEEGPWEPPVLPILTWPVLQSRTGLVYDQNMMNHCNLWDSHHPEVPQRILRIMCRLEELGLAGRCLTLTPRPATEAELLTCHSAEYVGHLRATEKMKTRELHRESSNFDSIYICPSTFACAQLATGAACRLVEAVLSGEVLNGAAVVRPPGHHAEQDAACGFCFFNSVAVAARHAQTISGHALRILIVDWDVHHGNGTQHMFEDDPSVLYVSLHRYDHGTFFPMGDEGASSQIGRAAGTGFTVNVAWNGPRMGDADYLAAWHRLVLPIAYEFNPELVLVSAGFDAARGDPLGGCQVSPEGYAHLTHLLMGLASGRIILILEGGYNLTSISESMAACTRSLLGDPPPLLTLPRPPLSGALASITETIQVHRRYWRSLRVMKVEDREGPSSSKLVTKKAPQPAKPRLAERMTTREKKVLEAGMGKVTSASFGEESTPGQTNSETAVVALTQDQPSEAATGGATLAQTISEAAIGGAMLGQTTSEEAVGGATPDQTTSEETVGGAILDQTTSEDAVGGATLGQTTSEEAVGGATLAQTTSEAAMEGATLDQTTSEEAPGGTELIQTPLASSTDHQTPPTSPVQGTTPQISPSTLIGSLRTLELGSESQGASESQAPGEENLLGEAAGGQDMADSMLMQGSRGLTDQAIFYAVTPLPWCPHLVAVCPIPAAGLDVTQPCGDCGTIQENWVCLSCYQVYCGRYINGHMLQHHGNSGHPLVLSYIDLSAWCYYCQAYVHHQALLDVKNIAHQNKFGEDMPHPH

[2] = Cytotoxicity against human RH4 cells assessed as reduction in cell viability incubated for 72 hrs by CellTiter-Glo Luminescent cell viability assay; format: functional, cell-based; settings: Rh4, 72 h
Method in brief: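 Antiproliferative IC50 after 72 h of treatment. Values are means of three independent experiments, each measured in triplicate, ± SD.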

U-937 [3] = experiment: Induction of apoptosis in human U937 cells assessed as viable cells at 10 uM incubated for 72 hrs by annexin V-FITC staining based flow cytometry (reference value: 95.4 %); format: functional; settings: U-937, 72 h, read-out: Activity
U-937 [4] = experiment: Induction of apoptosis in human U937 cells assessed as early apoptotic cells at 10 uM incubated for 72 hrs by annexin V-FITC staining based flow cytometry (reference value: 3.4 %); format: functional
U-937 [5] = experiment: Induction of apoptosis in human U937 cells assessed as necrotic cells at 10 uM incubated for 72 hrs by annexin V-FITC staining based flow cytometry (reference value: 0.5 %); format: functional
[6] = Cell cycle arrest in human RH4 cells assessed as G0/G1 accumulation at 14 uM incubated for 72 hrs by propidium iodide staining based flow cytometry (reference value: 46.2 %); format: functional
[7] = Cell cycle arrest in human RH4 cells assessed as S accumulation at 14 uM incubated for 72 hrs by propidium iodide staining based flow cytometry (reference value: 29.9 %); format: functional
[8] = Cell cycle arrest in human RH4 cells assessed as S accumulation at 28 uM incubated for 72 hrs by propidium iodide staining based flow cytometry (reference value: 29.9 %); format: functional
[9] = Induction of apoptosis in human RH4 cells assessed as viable cells at 14 uM incubated for 72 hrs by annexin V-FITC staining based flow cytometry (reference value: 86.6 %); format: functional; settings: Rh4, 72 h, read-out: Activity
U-937 [10] = experiment: Cell cycle arrest in human U937 cells assessed as subG1 accumulation at 10 uM incubated for 72 hrs by propidium iodide staining based flow cytometry (reference value: 4.9 %)
U-937 [11] = experiment: Cytotoxicity against human U937 cells assessed as combinational index measured at fraction affected value of 0.05 in presence of vorinostat at 1 uM incubated for 72 hrs by CellTiter-Glo Luminescent cell viability assay; format: functional
U-937 [12] = experiment: Cytotoxicity against human U937 cells assessed as combinational index measured at fraction affected value of […] in presence of vorinostat at 25 uM incubated for 72 hrs by CellTiter-Glo Luminescent cell viability assay; format: functional
[13] = molecular target: T2, Histone deacetylase (Homo sapiens) (UniProt Q13547+O15379+Q9UBN7+Q92769+Q9UQL6+Q8WUI4+Q9BY41+Q96DB2+P56524+Q9UKV0+Q969S8); experiment: Inhibition of HDAC in human U937 cells assessed as Ac-H3 level at 50 uM in presence of vorinostat incubated for 96 hrs by Western blot analysis (reference value: 1); format: cell-based; settings: U-937
Method in brief: (§1)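 U937 leukemia cells given EZH2 inhibitor 50 μM together with HDAC inhibitor 0.5 μM; Western blot at 96 and 120 h for H3K27me3 or acetyl-H3, actin as loading control; densitometry normalized to loading control then to DMSO vehicle.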

[14] = molecular target: T2, Histone deacetylase (Homo sapiens); experiment: Inhibition of HDAC in human U937 cells assessed as Ac-H3 level at 50 uM in presence of vorinostat incubated for 120 hrs by Western blot analysis (reference value: 1); format: cell-based; settings: U-937; method in brief: as §1
[15] = molecular target: T3, Histone-lysine N-methyltransferase EZH2 (Homo sapiens, UniProt Q15910); experiment: Inhibition of EZH2 in human U937 cells assessed as H3K27me3 level at 50 uM incubated for 120 hrs by Western blot analysis; format: cell-based; settings: U-937
T3 sequence (Q15910 whole entry, looked up): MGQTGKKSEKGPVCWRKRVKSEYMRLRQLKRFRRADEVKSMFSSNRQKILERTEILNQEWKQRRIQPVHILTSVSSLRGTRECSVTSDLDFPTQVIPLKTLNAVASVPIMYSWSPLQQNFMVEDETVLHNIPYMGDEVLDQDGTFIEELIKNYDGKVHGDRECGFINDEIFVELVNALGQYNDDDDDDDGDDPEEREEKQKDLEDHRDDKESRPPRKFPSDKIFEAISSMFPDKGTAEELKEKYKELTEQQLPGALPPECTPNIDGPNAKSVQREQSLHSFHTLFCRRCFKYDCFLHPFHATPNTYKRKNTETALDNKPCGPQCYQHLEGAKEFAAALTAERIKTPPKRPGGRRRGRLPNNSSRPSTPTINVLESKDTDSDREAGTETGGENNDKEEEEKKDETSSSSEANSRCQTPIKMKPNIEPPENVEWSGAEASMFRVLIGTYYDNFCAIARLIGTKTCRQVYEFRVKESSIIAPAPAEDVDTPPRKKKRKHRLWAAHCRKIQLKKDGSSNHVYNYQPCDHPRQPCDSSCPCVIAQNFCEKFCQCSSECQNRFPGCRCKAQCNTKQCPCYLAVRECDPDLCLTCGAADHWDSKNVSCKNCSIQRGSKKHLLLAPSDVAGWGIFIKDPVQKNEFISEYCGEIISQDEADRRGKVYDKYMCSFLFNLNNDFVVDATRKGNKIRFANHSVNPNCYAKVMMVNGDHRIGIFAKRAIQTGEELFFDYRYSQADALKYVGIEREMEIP

[16] = molecular target: T4, Protein deacetylase HDAC6 (Homo sapiens) (UniProt Q9UBN7); experiment: Inhibition of HDAC6 in human RH4 cells assessed as acetylated alpha-tubulin level at 50 uM incubated for 72 hrs by Western blot analysis; format: cell-based
T4 sequence (whole entry): T1 sequence (Q9UBN7 whole entry)

[17] = molecular target: T3, Histone-lysine N-methyltransferase EZH2; experiment: Inhibition of EZH2 in human RH4 cells assessed as H3K27me3 level at 50 uM incubated for 72 hrs by Western blot analysis; format: cell-based
[18] = molecular target: T2, Histone deacetylase (Homo sapiens); experiment: Inhibition of HDAC in human U937 cells assessed as Ac-H3 level at 50 uM incubated for 120 hrs by Western blot analysis (reference value: 1); format: cell-based; settings: U-937

Sequence of Histone deacetylase 1 (Q13547 whole entry): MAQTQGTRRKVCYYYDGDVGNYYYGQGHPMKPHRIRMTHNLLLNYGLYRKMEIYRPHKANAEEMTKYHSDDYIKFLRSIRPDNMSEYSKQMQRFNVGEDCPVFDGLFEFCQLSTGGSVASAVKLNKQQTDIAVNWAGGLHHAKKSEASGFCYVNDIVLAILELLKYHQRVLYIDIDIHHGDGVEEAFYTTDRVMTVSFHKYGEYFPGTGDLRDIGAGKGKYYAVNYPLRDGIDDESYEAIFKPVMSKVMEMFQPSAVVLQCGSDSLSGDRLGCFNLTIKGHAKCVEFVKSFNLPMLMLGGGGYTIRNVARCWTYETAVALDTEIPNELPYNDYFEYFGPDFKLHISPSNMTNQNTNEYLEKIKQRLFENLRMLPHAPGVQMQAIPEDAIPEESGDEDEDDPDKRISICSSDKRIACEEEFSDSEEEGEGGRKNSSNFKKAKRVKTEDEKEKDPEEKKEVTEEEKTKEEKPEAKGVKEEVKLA

Row | IC50 (Histone deacetylase 1) [nM] | IC50 [1] [nM] | fold change (FC) [13] | fold change (FC) [14] | fold change (FC) [15] | fold change (FC) [16] | fold change (FC) [17] | fold change (FC) [18] | Compound | IC50 [2] [nM] | viability at 10 µM (U-937 [3]) [%] | Activity (U-937 [4]) [%] | Activity (U-937 [5]) [%] | Activity [6] [%] | Activity [7] [%] | Activity [8] [%] | viability at 14 µM [9] [%] | Activity (U-937 [10]) [%] | CI (U-937 [11]) | CI (U-937 [12])
1 | 430 | 5 | – | – | – | – | – | – | Cc1cc(C)c(CNC(=O)c2cc(C)n(-c3cccc(NC(=O)CCCCCCC(=O)NO)c3)c2C)c(=O)[nH]1 | 13000 | 95 | 4.2 | 0.1 | 47.2 | 30.3 | 19.8 | 82.5 | 8.2 | – | –
2 | – | – | 2.1 | 0.8 | 0.7 | 0.6 | 0.3 | 0.7 | Cc1cc(C)c(CNC(=O)c2cc(C)n(-c3ccccc3)c2C)c(=O)[nH]1 | – | – | – | – | – | – | – | – | – | 3.34 | 0.04
